Measured values reported in ChEMBL document CHEMBL1123041, “Synthesis of new bis(aminoethanethiol) (BAT) derivatives: possible ligands for 99mTc brain imaging agents” (J Med Chem, 1985).

Assays:
Rattus norvegicus [1] = assay: Biodistribution in Sprague-Dawley rat thyroid 15 minutes after intravenous administration, [99mTc]/[125I] IAP ratio); type: ADME, organism-based, Thyroid gland; settings: in vivo, 0.25 h
Procedure, shortened: (§1)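 99mTc complex and [125I]iodoantipyrine were co-injected iv into rats. Rats were killed by cardiectomy at 2 or 15 min, and organs were excised, weighed and gamma-counted in two channels with spillover correction. The ratio is 99mTc percent dose divided by 125I percent dose in the same organ, averaged over three rats. Radiochemical purity of the complexes was >95% by reversed-phase HPLC.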

Rattus norvegicus [2] = assay: Biodistribution in Sprague-Dawley rat muscle 2 minutes after intravenous administration, [99mTc]/[125I] IAP ratio); type: ADME, organism-based, Muscle tissue; settings: in vivo; procedure, shortened: as §1
Rattus norvegicus [3] = assay: Biodistribution in Sprague-Dawley rat lungs(2) 15 minutes after intravenous administration, [99mTc]/[125I] IAP ratio); type: ADME, organism-based, Lung; settings: in vivo, 0.25 h; procedure, shortened: as §1
Rattus norvegicus [4] = assay: Biodistribution in Sprague-Dawley rat stomach 15 minutes after intravenous administration, [99mTc]/[125I] IAP ratio); type: ADME, organism-based; settings: in vivo, 0.25 h; procedure, shortened: as §1
Rattus norvegicus [5] = assay: Biodistribution in Sprague-Dawley rat brain 2 minutes after intravenous administration, [99mTc]/[125I] IAP ratio); type: ADME, organism-based; settings: in vivo; procedure, shortened: as §1
Rattus norvegicus [6] = assay: Biodistribution in Sprague-Dawley rat stomach 2 minutes after intravenous administration, [99mTc]/[125I] IAP ratio); type: ADME, organism-based; settings: in vivo; procedure, shortened: as §1
Rattus norvegicus [7] = assay: Biodistribution in Sprague-Dawley rat heart 15 minutes after intravenous administration, [99mTc]/[125I] IAP ratio); type: ADME, organism-based; settings: in vivo, 0.25 h; procedure, shortened: as §1
Rattus norvegicus [8] = assay: Biodistribution in Sprague-Dawley rat liver 15 minutes after intravenous administration, [99mTc]/[125I] IAP ratio); type: ADME, organism-based; settings: in vivo, 0.25 h; procedure, shortened: as §1
Rattus norvegicus [9] = assay: Biodistribution in Sprague-Dawley rat small intestine 2 minutes after intravenous administration, [99mTc]/[125I] IAP ratio); type: ADME, organism-based; settings: in vivo; procedure, shortened: as §1
Rattus norvegicus [10] = assay: Biodistribution in Sprague-Dawley rat kidneys(2) 2 minutes after intravenous administration, [99mTc]/[125I] IAP ratio); type: ADME, organism-based, Kidney; settings: in vivo; procedure, shortened: as §1
Rattus norvegicus [11] = assay: Biodistribution in Sprague-Dawley rat thyroid 2 minutes after intravenous administration, [99mTc]/[125I] IAP ratio); type: ADME, organism-based, Thyroid gland; settings: in vivo; procedure, shortened: as §1
Rattus norvegicus [12] = assay: Biodistribution in Sprague-Dawley rat spleen 2 minutes after intravenous administration, [99mTc]/[125I] IAP ratio); type: ADME, organism-based; settings: in vivo; procedure, shortened: as §1
Homo sapiens = organism: Homo sapiens; assay: The human serum protein binding activity was determined; type: functional
Procedure, shortened: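 Equilibrium dialysis: 0.4 mL pooled human serum against 0.4 mL 0.15 M phosphate buffer pH 7.4 containing 99mTc complex (~0.025 μCi), rotated 18 h at 37 °C. Both sides weighed and counted; percent free = buffer/serum radioactivity concentration ratio × 100. Membrane counted afterwards to check membrane binding.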

Rattus norvegicus [13] = assay: Biodistribution in Sprague-Dawley rat liver 2 minutes after intravenous administration, [99mTc]/[125I] IAP ratio); type: ADME, organism-based; settings: in vivo; procedure, shortened: as §1
Rattus norvegicus [14] = assay: Biodistribution in Sprague-Dawley rat brain 15 minutes after intravenous administration, [99mTc]/[125I] IAP ratio); type: ADME, organism-based; settings: in vivo, 0.25 h; procedure, shortened: as §1
Rattus norvegicus [15] = assay: Biodistribution in Sprague-Dawley rat skin 15 minutes after intravenous administration, [99mTc]/[125I] IAP ratio); type: ADME, organism-based, Zone of skin; settings: in vivo, 0.25 h; procedure, shortened: as §1
Rattus norvegicus [16] = assay: Biodistribution in Sprague-Dawley rat heart 2 minutes after intravenous administration, [99mTc]/[125I] IAP ratio); type: ADME, organism-based; settings: in vivo; procedure, shortened: as §1
Rattus norvegicus [17] = assay: Biodistribution in Sprague-Dawley rat spleen 15 minutes after intravenous administration, [99mTc]/[125I] IAP ratio); type: ADME, organism-based; settings: in vivo, 0.25 h; procedure, shortened: as §1
Rattus norvegicus [18] = assay: Biodistribution in Sprague-Dawley rat lungs(2) 2 minutes after intravenous administration, [99mTc]/[125I] IAP ratio); type: ADME, organism-based, Lung; settings: in vivo; procedure, shortened: as §1
Rattus norvegicus [19] = assay: Biodistribution in Sprague-Dawley rat skin 2 minutes after intravenous administration, [99mTc]/[125I] IAP ratio); type: ADME, organism-based, Zone of skin; settings: in vivo; procedure, shortened: as §1
Rattus norvegicus [20] = assay: Biodistribution in Sprague-Dawley rat blood 2 minutes after intravenous administration, [99mTc]/[125I] IAP ratio); type: ADME, organism-based; settings: in vivo; procedure, shortened: as §1
Rattus norvegicus [21] = assay: Biodistribution in Sprague-Dawley rat kidneys(2) 15 minutes after intravenous administration, [99mTc]/[125I] IAP ratio); type: ADME, organism-based, Kidney; settings: in vivo, 0.25 h; procedure, shortened: as §1
[22] = Partition coefficient was determined at pH 7.0.; type: ADME; settings: octanol/water
Procedure, shortened: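 99mTc-labelled BAT complex shaken with 3 g each of 1-octanol and 0.1 M phosphate buffer (pH 7.0), vortexed 3 min at room temperature, centrifuged 5 min. Two 0.5 g samples per layer counted in a well counter; PC = cpm/g octanol over cpm/g buffer. Octanol layer repartitioned until values were consistent; usually repeated three times.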

Rattus norvegicus [23] = assay: Biodistribution in Sprague-Dawley rat small intestine 15 minutes after intravenous administration, [99mTc]/[125I] IAP ratio); type: ADME, organism-based; settings: in vivo, 0.25 h; procedure, shortened: as §1
Rattus norvegicus [24] = assay: Biodistribution in Sprague-Dawley rat muscle 15 minutes after intravenous administration, [99mTc]/[125I] IAP ratio); type: ADME, organism-based, Muscle tissue; settings: in vivo, 0.25 h; procedure, shortened: as §1
Rattus norvegicus [25] = assay: Biodistribution in Sprague-Dawley rat blood 15 minutes after intravenous administration, [99mTc]/[125I] IAP ratio); type: ADME, organism-based; settings: in vivo, 0.25 h; procedure, shortened: as §1
Rattus norvegicus [26] = assay: Compound was evaluated for the biodistribution in Sprague-Dawley rats in muscle 15 minutes after intravenous administration, [99mTc]/[125I] IAP ratio); type: ADME, organism-based, Muscle tissue; settings: in vivo, 0.25 h; procedure, shortened: as §1

Structure (SMILES)	Dose (Rattus norvegicus [1]) [%]	Dose (Rattus norvegicus [2]) [%]	Dose (Rattus norvegicus [3]) [%]	Dose (Rattus norvegicus [4]) [%]	Dose (Rattus norvegicus [5]) [%]	Dose (Rattus norvegicus [6]) [%]	Dose (Rattus norvegicus [7]) [%]	Dose (Rattus norvegicus [8]) [%]	Dose (Rattus norvegicus [9]) [%]	Dose (Rattus norvegicus [10]) [%]	Dose (Rattus norvegicus [11]) [%]	Dose (Rattus norvegicus [12]) [%]	Free (Homo sapiens) [%]	Dose (Rattus norvegicus [13]) [%]	Dose (Rattus norvegicus [14]) [%]	Dose (Rattus norvegicus [15]) [%]	Dose (Rattus norvegicus [16]) [%]	Dose (Rattus norvegicus [17]) [%]	Dose (Rattus norvegicus [18]) [%]	Dose (Rattus norvegicus [19]) [%]	also measured
COc1ccccc1C(CNCC(C)(C)S)NCC(C)(C)S (configuration not stated)	0.063	7.09	0.877	3.16	2.3	1.07	0.395	17.4	4.47	3.23	0.292	0.149	23.4	11.9	0.297	11.8	4.46	0.197	5.49	5.21	Dose (Rattus norvegicus [20]): 7.81%; Dose (Rattus norvegicus [21]): 1.1%; Partition coefficient [22]: 260; Dose (Rattus norvegicus [23]): 12.5%; Dose (Rattus norvegicus [24]): 15.1%; Dose (Rattus norvegicus [25]): 2.56%
CC(C)(S)CNCC(CN)NCC(C)(C)S.Cl.Cl.Cl (configuration not stated)	0.045	9.19	1.57	5.24	1.28	2.23	0.375	22.7	5.09	3.57	0.124	0.274	46.2	21.7	0.288	9.43	1.08	0.206	3.08	8.84	Dose (Rattus norvegicus [26]): 18.5%; Dose (Rattus norvegicus [20]): 13.6%; Dose (Rattus norvegicus [21]): 2.47%; Partition coefficient [22]: 46.8; Dose (Rattus norvegicus [23]): 11.8%; Dose (Rattus norvegicus [25]): 8.07%
